From ChEMBL document CHEMBL2040803, “Synthesis and anticonvulsant activity of ethyl 1-(2-arylhydrazinecarboxamido)-2,2-dimethylcyclopropanecarboxylate derivatives” (Eur J Med Chem, 2012) come the findings set out here.

Active and inactive are the calls of the source. Some results are limits rather than exact numbers.

Data set [1] deals with Mus musculus. Put plainly: Anticonvulsant activity in Kunming mouse assessed as protection against maximal electroshock-induced seizures at 30 mg/kg, ip measured after 0.5 hr. It counts as functional, organism-based. Further details: dose 30 mg/kg. A digest of the protocol: (§1)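 Male Kunming mice (20 ± 2.0 g) were dosed ip at 30, 100 and 300 mg/kg as a suspension in 0.5% methylcellulose, one to four mice per dose. A 60-Hz, 50-mA current was applied through corneal electrodes for 0.25 s at 0.5 h and 4.0 h after dosing. Absence of hindlimb tonic extension counted as protection. The value is the minimal dose protecting half or more of the mice.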

In data set [2] the test system is Mus musculus. Put plainly: Anticonvulsant activity in Kunming mouse assessed as protection against maximal electroshock-induced seizures at 30 mg/kg, ip measured after 4 hrs. It is filed as functional, organism-based. More on the design: dose 30 mg/kg. The procedure, abridged: as §1
Data set [3] relates to Mus musculus. Put plainly: Anticonvulsant activity in Kunming mouse assessed as protection against subcutaneous pentylenetetrazol-induced clonic seizures at 300 mg/kg, ip measured after 0.5 hrs. It is filed as functional, organism-based. Further details: dose 300 mg/kg. A digest of the protocol: (§2)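 Male Kunming mice (20 ± 2.0 g) received ip doses of 30, 100 or 300 mg/kg as a suspension in 0.5% methylcellulose, one to four mice per dose. Pentylenetetrazole in 0.9% saline was injected subcutaneously. Protection meant failure to show even a threshold seizure (a single clonic spasm lasting at least 5 s), read at 0.5 h and 4.0 h. Activity was scored as the minimal dose protecting half or more of the mice.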

The test system of data set [4] is Mus musculus. Put plainly: Anticonvulsant activity in Kunming mouse assessed as protection against subcutaneous pentylenetetrazol-induced clonic seizures at 300 mg/kg, ip measured after 4 hrs. It is filed as functional, organism-based. More on the design: dose 300 mg/kg. A digest of the protocol: as §2
In data set [5] the test system is Mus musculus. Put plainly: Neurotoxicity in Kunming mouse at 100 mg/kg, ip after 0.5 hr by rotorod test. It is filed as toxicity, organism-based. Further details: dose 100 mg/kg, route intraperitoneal. The settings on record: in vivo. A digest of the protocol: (§3)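 Trained male Kunming mice were given ip doses of 30, 100 or 300 mg/kg, one to four per dose. They were placed on a 1 in. knurled rod rotating at 6 rpm, and examined at 0.5 h and 4.0 h. Neurotoxicity was inability to keep balance for at least 1 min in each of four trials. The value is the minimal dose giving toxicity in half or more of the mice.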
(Falling from the rotarod earlier than controls is read as motor impairment.)

Data set [6] deals with Mus musculus. Put plainly: Anticonvulsant activity in ip dosed Kunming mouse assessed as protection against subcutaneous pentylenetetrazol-induced clonic seizures. It is filed as functional.
For data set [7], the system named is Mus musculus. Put plainly: Neurotoxicity in Kunming mouse at 100 mg/kg, ip after 4 hrs by rotorod test. It is filed as toxicity, organism-based. Further details: dose 100 mg/kg, route intraperitoneal. As to conditions: in vivo. The procedure, abridged:
as §3

The test system of data set [8] is Mus musculus. Put plainly: Anticonvulsant activity in Kunming mouse assessed as protection against subcutaneous pentylenetetrazol-induced clonic seizures at 100 mg/kg, ip measured after 4 hrs. More on the design: dose 100 mg/kg. It is filed as functional, organism-based. The procedure, abridged:
as §2

Data set [9] relates to Mus musculus. Put plainly: Neurotoxicity in Kunming mouse at 300 mg/kg, ip after 0.5 hr by rotorod test. It is filed as toxicity, organism-based. Further details: dose 300 mg/kg, route intraperitoneal. The settings on record: in vivo. The procedure, abridged: as §3
The subject of data set [10] is Mus musculus. Put plainly: Anticonvulsant activity in ip dosed Kunming mouse assessed as protection against maximal electroshock-induced seizures. It is filed as functional. On the technique in general: Protection in the maximal electroshock model is a classic sign of anticonvulsant action.
Data set [11] in a line: Neurotoxicity in ip dosed Kunming mouse measured 30 mins post compound administration by rotorod test. It counts as toxicity, organism-based. As to conditions: in vivo.
The species entered for data set [12] is Mus musculus. Put plainly: Protective index, ratio of TD50 for neurotoxicity in Kunming mouse to ED50 for protection against MES-induced seizures in Kunming mouse. It counts as functional.
For data set [13], the system named is Mus musculus. Put plainly: Protective index, ratio of TD50 for neurotoxicity in Kunming mouse to ED50 for protection against subcutaneous pentylenetetrazol-induced clonic seizures in Kunming mouse. It is filed as functional.
Data set [14] deals with Mus musculus. Put plainly: Neurotoxicity in Kunming mouse at 300 mg/kg, ip after 4 hrs by rotorod test. It is filed as toxicity, organism-based. Further details: dose 300 mg/kg, route intraperitoneal. The settings on record: in vivo. A digest of the protocol:
as §3

Data set [15] concerns Mus musculus. Put plainly: Anticonvulsant activity in Kunming mouse assessed as protection against maximal electroshock-induced seizures at 100 mg/kg, ip measured after 4 hrs. It is filed as functional, organism-based. More on the design: dose 100 mg/kg. The procedure, abridged:
as §1

The test system of data set [16] is Mus musculus. Put plainly: Anticonvulsant activity in Kunming mouse assessed as protection against subcutaneous pentylenetetrazol-induced clonic seizures at 100 mg/kg, ip measured after 0.5 hrs. More on the design: dose 100 mg/kg. It counts as functional, organism-based. A digest of the protocol: as §2

The ED50 is the midpoint of the dose-response relation. In the case of `O=C1NC(=O)C(c2ccccc2)(c2ccccc2)N1` [PHENYTOIN], the outcome with Mus musculus [1] and in the data set with Mus musculus [2] was Active. The result in the data set with Mus musculus [3] and in the data set with Mus musculus [4] was inactive. Moreover, the Activity result in the data set on Mus musculus [5] and with Mus musculus [7] was “Toxic” in each case. Besides, in the data set with Mus musculus [6], the ED50 is more than 300 mg/kg.
Broadly, the TD50 is the 50% point of the dose-response relation for the toxic effect studied. Higher therefore signals lower toxicity. In the case of `CCOC(=O)C1(NC(=O)NNC(=O)c2ccc(C(F)(F)F)cc2)CC1(C)C` (centres undefined), the result in the data set on Mus musculus [1], in the data set with Mus musculus [2], in the data set with Mus musculus [3] and in the data set with Mus musculus [8] was Active. For the same compound, the Activity entry in the data set with Mus musculus [9] and in the data set on Mus musculus [14] was “Non-toxic” in each case. The ED50 stood at 9.8 mg/kg with Mus musculus [10] and 58.4 mg/kg in the data set on Mus musculus [6]. The TD50 at 0.5 h in data set [11] amounted to 332 mg/kg. For the same compound, the entries for the “Ratio TD50/ED50” value in the data set listed under Mus musculus [12] and in the data set with Mus musculus [13] were 33.9 and 5.9, respectively.
As for `CCOC(=O)C1(NC(=O)NN2C(=O)c3ccccc3C2=O)CC1(C)C` (centres undefined), the outcome in the data set on Mus musculus [1], with Mus musculus [15], with Mus musculus [16] and in the data set with Mus musculus [4] was Active. Also, the Activity entry in the data set on Mus musculus [9] and with Mus musculus [14] was “Non-toxic” each time. Further, the ED50 in the data set on Mus musculus [10] came out at 23.6 mg/kg; with Mus musculus [6] it was 213 mg/kg. The compound also had a TD50 at 0.5 h in data set [11] of 352 mg/kg. Also, the “Ratio TD50/ED50” value is listed as 14.9 in the data set filed under Mus musculus [12] and 1.7 in the data set on Mus musculus [13].
